Source: PubChem BioAssay (Broad Institute)
S100A4 MyoIIA – inhibitors of S100A4-myosin IIA peptide binding, primary screen, biochemical, fluorescence polarization, TAMRA-MyoIIA peptide. Protein S100-A4 (Homo sapiens), P26447. inhibition, % at 10.7 µM. actives 0.14% (n = 360,000). AID 652163, 2013;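 active = mean inhibition of at least 70% across replicates, with every replicate also reaching that level; inconclusive = mean inhibition reaches 70% but some replicates fall short; inactive = mean inhibition below 70%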
Target sequence (P26447 whole entry, looked up): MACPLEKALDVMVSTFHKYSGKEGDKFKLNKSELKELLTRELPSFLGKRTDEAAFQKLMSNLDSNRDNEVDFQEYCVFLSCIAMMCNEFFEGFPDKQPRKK
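incubation = readout 5 min after mixing, signal stable up to 60 min | system = S100A4 monomer protein | buffer or medium = HEPES pH 7.2 with CaCl2, KCl, NaCl, DTT, Triton | benchmarks = neutral control DMSO, positive control TFP | also added = fluorescent myosin IIA peptide, 5 nM | compound dosing = one concentration per compound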
DENV2 CPE rescue – inhibitors of DENV2 cytopathic effect, primary screen, cell-based, plate reader, single concentration; CPE inhibition, % at 9.99 µM; DENV2-infected cells, cytopathic effect rescue; AID 651640, 2012; actives 1.7% (n = 350,000); in the data active = CPE inhibition above about 20%, passing the limit was not always enough; inconclusive = no clear call, values can overlap the other calls; tested in BHK-21 cells;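 also: 0% = median of neutral control wells and 100% = median of positive control wells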
CaV13 ICDI inh – Primary screen for inhibitors of IQ motif and Ca2+-dependent inactivation inhibitor domain binding in CACNA1D, Förster resonance energy transfer in living cells, …. HEK cells, CFP/YFP FRET ICDI-IQ, plate reader, 10 min; percent FRET-ratio fall versus neutral wells. inhibition, % at 12.3 µM. actives 0.098% (n = 340,000). AID 743397;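 active = mean replicate inhibition of at least 30% and at least 1% of replicates passing that level; inconclusive = only one of the two criteria is met; inactive = neither criterion is met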;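 also: 0% = median of the neutral control wells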
SIRT5 block – SIRT5 desuccinylase inhibitors, primary screen, biochemical, fluorescence imaging, single point, set 5. NAD-dependent protein deacylase sirtuin-5, mitochondrial (Homo sapiens), Q9NXA8. Purified SirT5, succinyl-peptide AMC, trypsin-coupled fluorescence. inhibition, % at 15 µM. actives 1.1% (n = 330,000). AID 652115, 2013; in the data active = inhibition above about 15%; inconclusive = no clear call, values can overlap the other calls
Target sequence (Q9NXA8 whole entry, looked up): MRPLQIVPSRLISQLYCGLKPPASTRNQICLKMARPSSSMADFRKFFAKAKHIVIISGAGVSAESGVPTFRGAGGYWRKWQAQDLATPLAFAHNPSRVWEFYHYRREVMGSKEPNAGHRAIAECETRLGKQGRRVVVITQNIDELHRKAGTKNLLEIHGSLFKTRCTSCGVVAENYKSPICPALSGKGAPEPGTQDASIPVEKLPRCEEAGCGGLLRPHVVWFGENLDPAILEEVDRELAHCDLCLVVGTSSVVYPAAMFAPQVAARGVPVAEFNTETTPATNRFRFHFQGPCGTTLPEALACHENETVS
MLL AF4-AF9 inh – inhibitors of AF4 peptide binding to AF9, primary screen, biochemical, AlphaScreen, biotin-AF4 peptide, FLAG-AF9, single point; inhibition, % at 10 µM; actives 0.47% (n = 350,000);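 active = every replicate reaching a set inhibition limit, whatever the replicate mean, cut at about 25% in these data; inconclusive = mean inhibition reaches that limit but some replicates miss it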;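 also: 0% = plate neutral control median and 100% = total signal loss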
The depositor's hits bear a star; ? = inconclusive; / = no result given. This is a sample that favours compounds with a hit; in the whole collection about 2.7% have one here.

SMILES	S100A4 MyoIIA	DENV2 CPE rescue	CaV13 ICDI inh	SIRT5 block	MLL AF4-AF9 inh
COc1ccc([C@H]2N[C@]3(CCCN(Cc4ccc(C)cc4)C3=O)[C@H]3C(=O)N(C)C(=O)[C@@H]23)cc1	7.0	5.2	-3.5	39.0*	3.1
O=C(NCc1ccccc1)[C@@H]1[C@@H](CO)[C@@H]2Cn3c(cccc3=O)[C@H]1N2Cc1ccccn1	9.4	40.3*	/	3.7	0.2
Cc1noc(C)c1COC(=O)C(c1ccccc1)c1ccccc1	-8.8	3.6	-8.1	15.7*	-2.4
Cn1ccc2c(-c3cccnc3)cc3c(c21)C1CCC3O1 (configuration not stated)	2.7	?	-3.6	1.3	0.1
C[C@H]1CN([C@@H](C)CO)S(=O)(=O)c2ccc(C#CC(C)(C)O)cc2O[C@H]1CN(C)Cc1ccncc1	13.8	-9.6	/	-1.5	-0.2
COc1ccc(OC)c(S(=O)(=O)Oc2ccc(N)c3ccccc23)c1	-2.0	-4.1	-5.0	15.1*	3.7
CN(C)CC#Cc1ccc([C@H]2[C@H](CO)N3CCCCN(C(=O)c4ccc5c(c4)OCO5)C[C@@H]23)cc1	4.6	?	/	-1.1	9.7
CCN(c1ccccc1)c1ncnc2c1cnn2-c1ccccc1	-11.5	-9.6	-5.7	-2.6	28.3*
O=C(C[C@@H]1CC[C@@H](NC(=O)c2ccncc2)[C@@H](CO)O1)NCCc1ccncc1	-15.2	-2.9	/	-1.4	-1.4
CN(c1ccccc1)c1nc(N)c(C#N)c(CC#N)c1C#N	/	/	-2.9	/	/
COc1cc(F)cc(-c2ccc3c(c2)c(-c2cccs2)c(-c2cc(OC)cc(OC)c2)n3C)c1	-7.3	77.8*	-5.6	/	4.2
C[C@@H]1CN([C@@H](C)CO)C(=O)c2cc(NC(=O)C3CC3)ccc2O[C@@H]1CN(C)S(=O)(=O)c1cn(C)cn1	-6.6	8.1	/	25.0*	-6.8
CO[C@@H]1CN(C)C(=O)c2cc(NC(=O)NC(C)C)ccc2OC[C@@H](C)N(S(C)(=O)=O)C[C@H]1C	41.5	-8.9	/	/	-4.2
CCCNC(=O)[C@@H]1[C@@H](CO)[C@@H]2Cn3c(ccc(C4=CCCCC4)c3=O)[C@H]1N2	5.5	13.0	/	-17.6	1.5
COc1ccccc1S(=O)(=O)N[C@H]1CC[C@@H](CCn2cc(C3CCCCC3)nn2)O[C@H]1CO	-8.4	4.6	/	0.8	-6.0
Cn1c(N)c(C(=O)CSc2nnc(C3CC3)n2N)c(=O)n(C)c1=O	-1.0	10.5	-2.1	19.4*	0.7
C[C@@H]1CCCCO[C@H](CN(C)Cc2ccc(C(=O)O)cc2)[C@H](C)CN([C@H](C)CO)C(=O)c2cc(NS(=O)(=O)c3cccs3)ccc2O1	5.5	-1.5	/	20.8*	-2.6
C[C@@H]1CN([C@@H](C)CO)C(=O)c2cc(NC(=O)NC3CCCCC3)ccc2O[C@@H](C)CCCCO[C@@H]1CN(C)S(=O)(=O)c1cn(C)cn1	136.3*	-2.9	/	3.6	0.4
COc1ccc2c3c(n(C)c2c1)[C@H](CO)N(C(=O)CN1CCOCC1)CC31CN(Cc2ccncc2)C1	0.6	36.6*	/	-2.1	0.8
CN(Cc1ccccc1)c1ncnc2c1cnn2-c1ccccc1	0.9	-5.2	-8.4	-8.2	4.9
CN(CC(=O)Nc1ccc(F)cc1)C(=O)CCc1nc2sc3c(c2c(=O)[nH]1)CCCC3	-2.0	18.5	-2.0	0.6	-3.7
COc1cccc(C2=Nc3cccc4cccc(c34)N2)c1	1.2	-5.6	-2.8	0.9	32.9*
C[C@H](CO)N1C[C@H](C)[C@@H](CN(C)S(=O)(=O)c2ccc(F)cc2)Oc2cc(Br)ccc2S1(=O)=O	4.2	?	-5.1	-4.6	1.9
CSc1ccc(Cl)c(C(=O)N2CCOc3ccccc32)c1	-3.7	?	51.6*	/	-2.2
C[C@H](O)[C@@H]1CN2CCc3c([nH]c4ccccc34)[C@@H]2C[C@@H]1N(C)C(=S)Nc1ccc(C#N)cc1	-14.7	25.1*	-13.2	2.6	7.8
SMILES	S100A4 MyoIIA	DENV2 CPE rescue	CaV13 ICDI inh	SIRT5 block	MLL AF4-AF9 inh
CCC(=O)N1C[C@H](C)[C@H](OC)CN(C)C(=O)c2cc(NC(=O)Nc3ccccc3)ccc2OC[C@H]1C	7.5	-5.6	/	8.0	4.6
C[C@H](CO)N1C[C@H](C)[C@H](CN(C)C(=O)Nc2ccc(F)cc2)Oc2ccc(NC(=O)Nc3ccc(F)cc3)cc2C1=O	-5.2	/	/	23.5*	4.4
CCCCNC(=O)c1onc(CS(=O)(=O)c2ccccn2)c1C(=O)NCCCC	1.9	40.0*	-4.0	/	-12.2
O=C(C1CCCC1)N1C[C@H]2[C@@H](c3ccccc31)[C@H](CO)N2C(=O)c1ccccc1	1.8	-10.2	/	-9.7	0.7
C[C@@H]1CN([C@@H](C)CO)S(=O)(=O)c2ccc(C3=CCCC3)cc2O[C@@H]1CN(C)C(=O)C1CCC1	-1.5	-8.9	/	1.3	-2.8
C[C@H]1CCCCO[C@@H](CN(C)Cc2ccccc2)[C@@H](C)CN([C@@H](C)CO)C(=O)c2cc(NC(=O)NC3CCCCC3)ccc2O1	2.0	17.0	/	6.2	5.5
COCC(=O)N1CC2(C1)[C@H](c1ccc(-c3ccc(F)cc3)cc1)[C@@H](CO)N2C(=O)C1CC1	6.6	-4.4	/	13.7	1.4
CC(=O)NC[C@@H]1[C@@H](c2ccc(C3=CCCC3)cc2)[C@@H](CO)N1C(=O)C1CC1	-1.5	-7.2	/	-1.3	-4.4
CN1C(=O)c2cc(NC(=O)C3CC3)ccc2OC[C@@H]2O[C@@H](CC(=O)NCCc3ccncc3)CC[C@@H]21	-0.8	?	/	4.0	-14.7
CCCC(=O)Nc1ccc2c(c1)C(=O)N(C)C[C@@H](OC)[C@@H](C)CN(Cc1ccc(-c3ccccn3)cc1)[C@@H](C)CO2	5.3	-5.6	/	/	1.4
CCCNC(=O)[C@@H]1[C@@H](CO)[C@@H]2Cn3c(cccc3=O)[C@@H]2N1C(=O)C1CCC1	105.8*	-4.4	/	7.2	0.8
CCC(=O)N1[C@@H]2c3ccc(C4=CCCCC4)c(=O)n3C[C@H]1[C@H](CO)[C@H]2C(=O)N[C@H](C)c1ccccc1	-10.6	92.7*	/	-21.7	-3.1
O=C(CN1C(=O)NC2(CCCC2)C1=O)N1CCN(S(=O)(=O)c2ccccc2[N+](=O)[O-])CC1	3.8	38.3*	-6.2	-0.1	-1.4
CO[C@@H](CN(C)S(=O)(=O)c1ccccc1)[C@@H](C)CN(C(=O)Nc1ccccc1F)[C@@H](C)CO	5.8	-0.9	/	-2.1	-0.2
N#C[C@@H]1[C@H](c2ccc(C#CC3(O)CCCC3)cc2)[C@H](CO)N1C(=O)C1CCC1	-4.9	-8.9	/	1.0	-0.1
COc1ccc(-c2cnc3c(c2)C(=O)N([C@H](C)CO)C[C@H](C)[C@@H](CN(C)Cc2ccccc2)O3)cc1	-14.2	?	/	0.1	5.0
COc1ccc(NC(=O)Nc2ccc3c(c2)C(=O)N([C@@H](C)CO)C[C@@H](C)[C@@H](CN(C)CC2CC2)OCCCC[C@@H](C)O3)cc1	8.6	-2.0	/	6.7	25.6*
C[C@@H]1CCCCO[C@@H](CN(C)S(=O)(=O)c2ccccc2)[C@@H](C)CN([C@H](C)CO)C(=O)c2cc(NC(=O)CCCCCC(=O)Nc3ccccc3N)ccc2O1	5.6	3.1	/	/	0.4
